Source: paper PMC3582904 (International Journal of Oncology, 2012)
Like-named read-outs stand apart in the source and are kept apart here. Marks after values point to notes of the source that are not given here.

Legend:
EHMES-10 cells [1] = assay: WST-1 cell proliferation assay, EHMES-10; format: cell-based, human; details: read-out: IC50 against EHMES-10 cells, 72 h
Summary of the method: (§1)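 Cells at 1×10^4 per well in RPMI-1640/10% FBS were exposed for 72 h to test compound at 20 to 200 μM, with DMSO final 1.0%. Vehicle controls received matching DMSO. WST-1 reagent was then added, and absorbance was read at 450 nm against a 690 nm reference. IC50 was taken from the dose-response; means ± SD.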

MSTO211H cells [2] = assay: WST-1 cell proliferation assay, MSTO211H; format: cell-based, human; details: read-out: IC50 against MSTO211H cells, 72 h
Summary of the method: as §1

EHMES-10 cells [3] = assay: Cell cycle analysis; format: cell-based, human; details: 24 h; for percentage of cells in sub-G1 phase compared to control: EHMES-10, 80 μM each agent; for G1-phase population compared to control: EHMES-10, 80 μM, P<0.05
Summary of the method: (§2)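 Cells grown in RPMI-1640 with 10% FBS at 37°C and 5% CO2 were exposed to 80 μM MEK inhibitor, 80 μM PI3K inhibitor or both for 24 h (DMSO final 1.0%). They were then trypsinized, and nuclei were stained with propidium iodide (CycleTest Plus kit). Phase profiles came from FACScan flow cytometry. Three independent runs; means ± SD, ANOVA with Dunnett's test.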

MSTO211H cells [4] = assay: Cell cycle analysis; format: cell-based, human; details: 24 h; for percentage of cells in sub-G1 phase compared to control: 80 μM each agent; for G1-phase population compared to control: 80 μM, P<0.05
Summary of the method: as §2

EHMES-10 cells [5] = assay: DNA fragmentation assay; format: cell-based, human; details: EHMES-10, single agent, 24 h, dose-dependent
Summary of the method: (§3)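 Apoptosis was scored after 24 h exposure to either MEK or PI3K inhibitor or their combination, in RPMI-1640/10% FBS with DMSO final 1.0%. Cytoplasmic histone-associated DNA fragments were quantified with the Cell Death Detection ELISA kit. Means ± SD, ANOVA with Dunnett's test.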

MSTO211H cells [6] = assay: DNA fragmentation assay; format: cell-based, human; details: single agent, 24 h, dose-dependent
Summary of the method: as §3

EHMES-10 cells [7] = assay: Western blot analysis of cultured EHMES-10 cells; format: cell-based, human; details: EHMES-10, 80 μM, 24 h
Summary of the method: (§4)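 Cultured cells received 80 μM MEK inhibitor and/or 80 μM PI3K inhibitor for 24 h. Lysates were cleared at 15,000 × g, 15 min, 4°C, resolved on 7.5–15% gels, transferred to nitrocellulose and immunoblotted; three independent experiments.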

MSTO211H cells [8] = assay: Western blot analysis of cultured MSTO211H cells; format: cell-based, human; details: 80 μM, 24 h
Summary of the method: as §4

EHMES-10 cells [9] = assay: Orthotopic implantation model, EHMES-10 cells in SCID mice; format: in vivo; details: for survival time compared to control group: P<0.01; for Pleural effusion Incidence / Thoracic tumor Incidence: day 30; for Pleural effusion Volume / Thoracic tumor Weight: day 30, median (range)
Summary of the method: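 Male SCID mice aged 6–8 weeks received 3×10^6 EHMES-10 cells in PBS into the thoracic cavity. On day 7 they were randomized, […], to vehicle (40% DMSO in PBS), MEK inhibitor (20, 30, 40 mg/kg), PI3K inhibitor (12.5, 25, 50 mg/kg) or 30 + 25 mg/kg combined, given i.p. twice weekly. Mice were killed on day 30; tumor weighed, effusion volume measured. Medians (ranges), Mann-Whitney; survival by Kaplan-Meier/log-rank.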

[10] = Side effects in EHMES-10 cell-bearing SCID mice; format: in vivo; details: day 30, median (range)
EHMES-10 cells [11] = format: in vivo, SCID mice; details: thoracic tumors, day 30; for expression of p27kip1 and 89 kDa cleaved PARP (western blot of tumors): 30 mg/kg U0126, 25 mg/kg LY294002 or combination
Summary of the method: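 Thoracic tumors were excised on day 30 from SCID mice given i.p. test compounds twice weekly in 40% DMSO/PBS. Paraffin sections were immunostained for phospho-ERK1/2, phospho-Akt and p27kip1 (Envision method, Fuchsin+ chromogen). Tumor homogenates were lysed in Tris/NaCl/Triton/NaF/Na3VO4 buffer, cleared at 15,000 × g, separated on 7.5–15% gels and immunoblotted.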

[12] = patients with advanced non-small cell lung, breast, colon, and pancreatic cancers; diarrhea, nausea, asthenia, rash, anorexia; cited from earlier work
[13] = cited from earlier work
[14] = 30 mg/kg U0126, alone or with 25 mg/kg LY294002
[15] = 25 mg/kg LY294002, alone or with 30 mg/kg U0126

N#CC(=C(/N)Sc1ccccc1N)/C(C#N)=C(/N)Sc1ccccc1N [U0126]
IC50 (EHMES-10 cells [1]; WST-1 assay): 66.8 µM | IC50 (MSTO211H cells [2]; WST-1 assay): 39 µM | percentage of cells in sub-G1 phase compared to control (EHMES-10 cells [3]): significantly increased | G1-phase population compared to control (EHMES-10 cells [3]): significantly increased | percentage of cells in sub-G1 phase compared to control (MSTO211H cells [4]): significantly increased | G1-phase population compared to control (MSTO211H cells [4]): significantly increased | apoptosis by DNA fragmentation analysis (EHMES-10 cells [5]): induced apoptosis | apoptosis by DNA fragmentation analysis (MSTO211H cells [6]): induced apoptosis | HIF1α and VEGF expression (EHMES-10 cells [7]): decreased | cyclin D1 expression (EHMES-10 cells [7]): decrease | level of 89 kDa cleaved PARP (EHMES-10 cells [7]): increased | levels of phospho-Bad and procaspase 3 (EHMES-10 cells [7]): decreased | phosphorylation of ERK1/2 and p90RSK (EHMES-10 cells [7]): blocked | cyclin D1 expression (MSTO211H cells [8]): decrease | level of 89 kDa cleaved PARP (MSTO211H cells [8]): increased | levels of phospho-Bad and procaspase 3 (MSTO211H cells [8]): decreased | survival time compared to control group (EHMES-10 cells [9]; 30 mg/kg i.p. twice a week): significantly prolonged | Pleural effusion Incidence (EHMES-10 cells [9]; 30 mg/kg i.p. twice/week): 1/5 | Thoracic tumor Incidence (EHMES-10 cells [9]; 30 mg/kg i.p. twice/week): 4/5 | Pleural effusion Volume (EHMES-10 cells [9]; 30 mg/kg i.p. twice/week): 0 (0–100)^a μl | Thoracic tumor Weight (EHMES-10 cells [9]; 30 mg/kg i.p. twice/week): 31.3 (0–59.2)^a mg | survival time compared to control group (EHMES-10 cells [9]; 40 mg/kg i.p. twice a week): significantly prolonged | Pleural effusion Incidence (EHMES-10 cells [9]; 40 mg/kg i.p. twice/week): 0/5 | Thoracic tumor Incidence (EHMES-10 cells [9]; 40 mg/kg i.p. twice/week): 3/5 | Pleural effusion Volume (EHMES-10 cells [9]; 40 mg/kg i.p. twice/week): 0 (−)^a μl | Thoracic tumor Weight (EHMES-10 cells [9]; 40 mg/kg i.p. twice/week): 14.6 (0–191.3)^a mg | ALT ([10]; 30 mg/kg i.p. twice/week): 30 (20–60) IU/l | AST ([10]; 30 mg/kg i.p. twice/week): 48 (44–64) IU/l | BUN ([10]; 30 mg/kg i.p. twice/week): 22.2 (15.4–24.0) mg/dl | Cre ([10]; 30 mg/kg i.p. twice/week): 0.10 (0.08–0.15) mg/dl | TP (serum total protein) ([10]; 30 mg/kg i.p. twice/week): 4.3 (4.0–5.0) g/dl | Weight (body weight) ([10]; 30 mg/kg i.p. twice/week): 24.1 (23.5–27.2) g | ALT ([10]; 40 mg/kg i.p. twice/week): 45 (31–80) IU/l | AST ([10]; 40 mg/kg i.p. twice/week): 75 (53–111) IU/l | BUN ([10]; 40 mg/kg i.p. twice/week): 19.1 (15.3–22.1) mg/dl | Cre ([10]; 40 mg/kg i.p. twice/week): 0.07 (0.05–0.12)^a mg/dl | TP (serum total protein) ([10]; 40 mg/kg i.p. twice/week): 5.0 (4.4–6.6) g/dl | Weight (body weight) ([10]; 40 mg/kg i.p. twice/week): 24.9 (23.3–25.9) g | expression of p27kip1 and 89 kDa cleaved PARP (western blot of tumors) (EHMES-10 cells [11]): increased | ERK1/2 phosphorylation (western blot of tumors) (EHMES-10 cells [11]; [14]): inhibited | phospho-ERK1/2-positive tumor cells (immunohistochemistry) (EHMES-10 cells [11]; [14]): reduced

O=C(NOCC1CC1)c1ccc(F)c(F)c1Nc1ccc(I)cc1Cl [CI-1040]
toxicities in patients [12]: mild or moderate toxicities

O=c1cc(N2CCOCC2)oc2c(-c3ccccc3)cccc12 [LY294002]
IC50 (EHMES-10 cells [1]; Homo sapiens): 20.7 µM | IC50 (MSTO211H cells [2]; Homo sapiens, MSTO-211H): 29.9 µM | percentage of cells in sub-G1 phase compared to control (EHMES-10 cells [3]): significantly increased | G1-phase population compared to control (EHMES-10 cells [3]): significantly increased | percentage of cells in sub-G1 phase compared to control (MSTO211H cells [4]): significantly increased | G1-phase population compared to control (MSTO211H cells [4]): significantly increased | apoptosis by DNA fragmentation analysis (EHMES-10 cells [5]): induced apoptosis | apoptosis by DNA fragmentation analysis (MSTO211H cells [6]): induced apoptosis | HIF1α and VEGF expression (EHMES-10 cells [7]): inhibited | cyclin D1 expression (EHMES-10 cells [7]): decrease | level of 89 kDa cleaved PARP (EHMES-10 cells [7]): increased | levels of phospho-Bad and procaspase 3 (EHMES-10 cells [7]): decreased | phosphorylation of Akt, p70S6K, S6 and GSK3β (EHMES-10 cells [7]): suppressed | level of 89 kDa cleaved PARP (MSTO211H cells [8]): increased | levels of phospho-Bad and procaspase 3 (MSTO211H cells [8]): decreased | Pleural effusion Incidence (EHMES-10 cells [9]; 25 mg/kg i.p. twice/week): 1/5 | Thoracic tumor Incidence (EHMES-10 cells [9]; 25 mg/kg i.p. twice/week): 3/5 | Pleural effusion Volume (EHMES-10 cells [9]; 25 mg/kg i.p. twice/week): 0 (0–10)^a μl | Thoracic tumor Weight (EHMES-10 cells [9]; 25 mg/kg i.p. twice/week): 69.1 (0–481.6)^a mg | survival time compared to control group (EHMES-10 cells [9]; 50 mg/kg i.p. twice a week): significantly prolonged | Pleural effusion Incidence (EHMES-10 cells [9]; 50 mg/kg i.p. twice/week): 0/5 | Thoracic tumor Incidence (EHMES-10 cells [9]; 50 mg/kg i.p. twice/week): 2/5 | Pleural effusion Volume (EHMES-10 cells [9]; 50 mg/kg i.p. twice/week): 0 (−)^a μl | Thoracic tumor Weight (EHMES-10 cells [9]; 50 mg/kg i.p. twice/week): 0 (0–41)^a mg | ALT ([10]; 25 mg/kg i.p. twice/week): 19 (15–72) IU/l | AST ([10]; 25 mg/kg i.p. twice/week): 46 (37–117) IU/l | BUN ([10]; 25 mg/kg i.p. twice/week): 20.2 (17.9–23.0) mg/dl | Cre ([10]; 25 mg/kg i.p. twice/week): 0.11 (0.06–0.20) mg/dl | TP (serum total protein) ([10]; 25 mg/kg i.p. twice/week): 4.3 (3.9–5.6) g/dl | Weight (body weight) ([10]; 25 mg/kg i.p. twice/week): 25.4 (24.4–26.3) g | ALT ([10]; 50 mg/kg i.p. twice/week): 25 (16–42) IU/l | AST ([10]; 50 mg/kg i.p. twice/week): 51 (46–92) IU/l | BUN ([10]; 50 mg/kg i.p. twice/week): 21.0 (16.4–23.2) mg/dl | Cre ([10]; 50 mg/kg i.p. twice/week): 0.09 (0.07–0.12)^a mg/dl | TP (serum total protein) ([10]; 50 mg/kg i.p. twice/week): 4.4 (3.9–5.6) g/dl | Weight (body weight) ([10]; 50 mg/kg i.p. twice/week): 24.4 (22.7–26.3) g | Akt phosphorylation (western blot of tumors) (EHMES-10 cells [11]; [15]): inhibited | phospho-Akt-positive tumor cells (immunohistochemistry) (EHMES-10 cells [11]; [15]): reduced | expression of p27kip1 and 89 kDa cleaved PARP (western blot of tumors) (EHMES-10 cells [11]): increased | side effects ([13]; administration reduced to three days per week): side effects were not shown | side effects ([13]; daily intraperitoneal 100 mg/kg, mice with ovarian cancer): body weight loss and dry skin
